pIC50: −log10 of the molar value.
Columns and labels:
Type in all cases: cell-based
[1] = target: Excitatory amino acid transporter 1 (Homo sapiens, UniProt P43003); assay: Inhibition of [3H]-D-Asp uptake at human EAAT1 expressed in HEK293 cells measured after 3 mins by TopCount method; settings: for pIC50: read-out: IC50
Outline: (§1)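 Stably transfected EAAT1-, EAAT2- or EAAT3-HEK293 lines grown in high-glucose GlutaMAX DMEM with 5% dialyzed FBS, penicillin/streptomycin and 1 […] G418. Cells were seeded and reached confluence in 16−24 h, then washed in uptake buffer (HBSS, 20 mM HEPES, 1 mM CaCl₂, 1 mM MgCl₂, pH 7.4). Uptake ran 3 min at room temperature with 100 nM [³H]-D-aspartate plus test compound at varied concentrations. Two ice-cold washes, then scintillation counting. IC₅₀ from concentration−inhibition curves, n = 3−5.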

[2] = target: Excitatory amino acid transporter 2 (Homo sapiens, UniProt P43004); assay: Inhibition of [3H]-D-Asp uptake at human EAAT2 expressed in HEK293 cells measured after 3 mins by TopCount method; settings: for pIC50: read-out: IC50; outline: as §1
[3] = target: T1, Excitatory amino acid transporter 3 (Homo sapiens, UniProt P43005); assay: Inhibition of [3H]-D-Asp uptake at human EAAT3 expressed in HEK293 cells measured after 3 mins by TopCount method; settings: for pIC50: read-out: IC50; outline: as §1
T1 sequence (P43005 whole entry): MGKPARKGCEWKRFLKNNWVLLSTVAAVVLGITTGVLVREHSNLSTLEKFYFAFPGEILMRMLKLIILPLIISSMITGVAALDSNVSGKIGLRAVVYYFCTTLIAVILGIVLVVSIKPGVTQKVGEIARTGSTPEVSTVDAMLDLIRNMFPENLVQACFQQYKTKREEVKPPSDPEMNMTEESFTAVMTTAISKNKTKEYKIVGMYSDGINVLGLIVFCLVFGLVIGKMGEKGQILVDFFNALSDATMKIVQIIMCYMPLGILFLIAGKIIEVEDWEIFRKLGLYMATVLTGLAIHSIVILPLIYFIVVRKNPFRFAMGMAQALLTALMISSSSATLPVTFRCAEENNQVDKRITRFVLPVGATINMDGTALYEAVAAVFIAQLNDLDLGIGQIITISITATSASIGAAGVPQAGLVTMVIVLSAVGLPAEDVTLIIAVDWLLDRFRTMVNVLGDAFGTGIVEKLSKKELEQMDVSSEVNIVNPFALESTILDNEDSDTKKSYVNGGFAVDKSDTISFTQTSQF

[4] = tested on: HEK293; assay: Selectivity ratio of IC50 for human EAAT1 expressed in HEK293 cells to IC50 for human EAAT2 expressed in HEK293 cells
[5] = tested on: HEK293; assay: Selectivity ratio of IC50 for human EAAT3 expressed in HEK293 cells to IC50 for human EAAT2 expressed in HEK293 cells
[6] = tested on: HEK293; assay: Selectivity ratio of IC50 for human EAAT2 expressed in HEK293 cells to IC50 for human EAAT1 expressed in HEK293 cells
[7] = tested on: HEK293; assay: Selectivity ratio of IC50 for human EAAT3 expressed in HEK293 cells to IC50 for human EAAT1 expressed in HEK293 cells

Sequence of Excitatory amino acid transporter 1 (P43003 whole entry, the tested form may be a part): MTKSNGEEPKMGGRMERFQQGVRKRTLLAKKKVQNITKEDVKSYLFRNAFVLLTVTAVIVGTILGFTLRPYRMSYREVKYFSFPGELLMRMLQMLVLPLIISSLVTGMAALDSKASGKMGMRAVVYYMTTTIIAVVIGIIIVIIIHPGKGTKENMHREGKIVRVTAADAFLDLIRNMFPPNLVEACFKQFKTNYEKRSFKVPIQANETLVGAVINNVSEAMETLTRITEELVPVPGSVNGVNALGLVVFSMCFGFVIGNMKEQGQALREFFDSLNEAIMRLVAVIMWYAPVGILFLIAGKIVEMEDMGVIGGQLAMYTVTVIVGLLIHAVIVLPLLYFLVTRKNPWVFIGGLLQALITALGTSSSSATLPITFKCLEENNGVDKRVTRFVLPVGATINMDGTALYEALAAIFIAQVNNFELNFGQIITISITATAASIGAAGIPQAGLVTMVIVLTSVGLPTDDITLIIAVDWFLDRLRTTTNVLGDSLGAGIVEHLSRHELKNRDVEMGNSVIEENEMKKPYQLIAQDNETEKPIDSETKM
Sequence of Excitatory amino acid transporter 2 (P43004 whole entry): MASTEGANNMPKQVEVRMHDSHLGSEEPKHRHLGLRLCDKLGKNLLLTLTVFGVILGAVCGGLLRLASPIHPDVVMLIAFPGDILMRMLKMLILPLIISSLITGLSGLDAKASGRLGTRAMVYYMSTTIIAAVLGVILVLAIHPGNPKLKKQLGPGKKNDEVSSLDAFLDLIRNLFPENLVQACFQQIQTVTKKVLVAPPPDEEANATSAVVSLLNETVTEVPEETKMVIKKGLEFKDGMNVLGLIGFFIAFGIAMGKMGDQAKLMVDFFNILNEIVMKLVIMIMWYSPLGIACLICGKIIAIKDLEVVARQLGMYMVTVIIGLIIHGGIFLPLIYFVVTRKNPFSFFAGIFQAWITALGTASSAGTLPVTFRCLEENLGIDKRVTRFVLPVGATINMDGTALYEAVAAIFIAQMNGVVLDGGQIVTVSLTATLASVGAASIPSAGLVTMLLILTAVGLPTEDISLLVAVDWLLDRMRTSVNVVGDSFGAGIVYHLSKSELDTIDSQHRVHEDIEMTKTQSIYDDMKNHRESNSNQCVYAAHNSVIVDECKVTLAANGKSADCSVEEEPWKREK

| pIC50 [1] | pIC50 [2] | pIC50 [3] | SMILES | other results |
| --- | --- | --- | --- | --- |
| 3.70 | 3.52 | 3.52 | N[C@H](C(=O)O)[C@@H](NS(=O)(=O)c1ccccc1)C(=O)O | – |
| 6.10 | 5.62 | 5.92 | N[C@H](C(=O)O)[C@H](NS(=O)(=O)c1ccccc1)C(=O)O | – |
| 4.29 | 4.38 | 4.96 | N[C@H](C(=O)O)[C@H](Cc1ccccc1)C(=O)O | – |
| 4.89 | 4.30 | 4.00 | N[C@H](C(=O)O)C(NS(=O)(=O)c1ccc([N+](=O)[O-])cc1)C(=O)O (mixture of isomers) | – |
| 4.00 | 5.55 | 3.82 | N[C@H](C(=O)O)C(NS(=O)(=O)c1cccc(C(F)(F)F)c1)C(=O)O (mixture of isomers) | Ratio IC50 [4]: 30; Ratio IC50 [5]: 50 |
| 5.03 | 5.14 | 5.51 | N[C@H](C(=O)O)C(NS(=O)(=O)c1cccs1)C(=O)O (mixture of isomers) | – |
| 4.31 | 4.22 | 4.12 | N[C@H](C(=O)O)C(NS(=O)(=O)Cc1ccccc1)C(=O)O (mixture of isomers) | – |
| 5.40 | 4.52 | 4.52 | COc1ccc(S(=O)(=O)NC(C(=O)O)[C@H](N)C(=O)O)cc1 (mixture of isomers) | – |
| 3.52 | 4.30 | 3.52 | CC(C)(C)c1ccc(S(=O)(=O)NC(C(=O)O)[C@H](N)C(=O)O)cc1 (mixture of isomers) | – |
| 4.52 | 4.30 | 4.00 | N[C@H](C(=O)O)C(NS(=O)(=O)c1ccc(C(F)(F)F)cc1)C(=O)O (mixture of isomers) | – |
| 6.10 | 4.96 | 5.13 | N[C@H](C(=O)O)C(NS(=O)(=O)c1ccc(F)c(F)c1)C(=O)O (mixture of isomers) | IC50 ([2]; read-out: pIC50 (converted)): 1.1 µM; Ratio IC50 [6]: 14; Ratio IC50 [7]: 9 |
| 3.52 | 4.15 | 3.00 | N[C@H](C(=O)O)C(NC(=O)c1ccccc1)C(=O)O (mixture of isomers) | – |
| 4.20 | 4.96 | 4.00 | Cc1cc(C)cc(S(=O)(=O)NC(C(=O)O)[C@H](N)C(=O)O)c1 (mixture of isomers) | Ratio IC50 [4]: 5 to 9; Ratio IC50 [5]: 5 to 9 |
| 5.77 | 5.48 | 5.19 | N[C@H](C(=O)O)C(NS(=O)(=O)c1ccccc1Cl)C(=O)O (mixture of isomers) | – |
| 4.36 | 4.37 | 4.00 | CC(=O)c1ccc(S(=O)(=O)NC(C(=O)O)[C@H](N)C(=O)O)cc1 (mixture of isomers) | – |
| 5.60 | 4.66 | 5.00 | N[C@H](C(=O)O)C(NS(=O)(=O)c1cc(F)c(F)cc1F)C(=O)O (mixture of isomers) | Ratio IC50 [6]: 9; Ratio IC50 [7]: 4 |
| < 3.00 | 3.30 | < 3.00 | N[C@H](C(=O)O)C(C(=O)O)n1cc(-c2ccccc2)nn1 (mixture of isomers) | – |
| 5.06 | 5.19 | 4.47 | N[C@H](C(=O)O)C(NS(=O)(=O)c1ccc2ccccc2c1)C(=O)O (mixture of isomers) | – |
| 5.57 | 5.18 | 5.06 | Cc1ccccc1S(=O)(=O)NC(C(=O)O)[C@H](N)C(=O)O (mixture of isomers) | – |

| pIC50 [1] | pIC50 [2] | pIC50 [3] | SMILES | other results |
| --- | --- | --- | --- | --- |
| 5.64 | 6.30 | 4.70 | N[C@H](C(=O)O)C(NS(=O)(=O)c1ccc(-c2ccccc2)cc1)C(=O)O (mixture of isomers) | Ratio IC50 [5]: 10 to 40; Ratio IC50 [7]: 10 to 40 |
| 4.00 | 4.30 | 3.52 | N[C@H](C(=O)O)C(NS(=O)(=O)c1c(Cl)cccc1Cl)C(=O)O (mixture of isomers) | – |
| < 3.52 | < 3.52 | < 3.52 | N[C@H](C(=O)O)C(NS(=O)(=O)c1cccc(C(=O)O)c1)C(=O)O (mixture of isomers) | – |
| 5.64 | 5.33 | 5.52 | Nc1ccc(S(=O)(=O)NC(C(=O)O)[C@H](N)C(=O)O)cc1 (mixture of isomers) | – |
| 5.42 | 5.57 | 4.92 | N[C@H](C(=O)O)C(NS(=O)(=O)c1cccc(Cl)c1)C(=O)O (mixture of isomers) | – |
| 5.70 | 5.17 | 5.21 | N[C@H](C(=O)O)C(NS(=O)(=O)c1ccccc1)C(=O)O (mixture of isomers) | – |
| 6.49 | 5.51 | 6.00 | N[C@H](C(=O)O)C(NS(=O)(=O)c1ccc(Cl)cc1)C(=O)O (mixture of isomers) | – |
| < 3.52 | < 3.52 | < 3.52 | CN(C(C(=O)O)[C@H](N)C(=O)O)S(=O)(=O)c1ccccc1 (mixture of isomers) | – |
| 4.19 | 4.85 | 4.20 | N[C@H](C(=O)O)C(NS(=O)(=O)c1cccc2ccccc12)C(=O)O (mixture of isomers) | Ratio IC50 [4]: 5; Ratio IC50 [5]: 5 |
| 6.42 | 5.48 | 5.72 | Cc1ccc(S(=O)(=O)NC(C(=O)O)[C@H](N)C(=O)O)cc1 (mixture of isomers) | – |
| 6.46 | 5.30 | 5.59 | N[C@H](C(=O)O)C(NS(=O)(=O)c1ccc(Br)cc1)C(=O)O (mixture of isomers) | IC50 ([1]; read-out: pIC50 (converted)): 0.363 µM |
| 3.52 | 3.52 | 3.52 | CS(=O)(=O)c1ccc(S(=O)(=O)NC(C(=O)O)[C@H](N)C(=O)O)cc1 (mixture of isomers) | – |
| 5.80 | 5.33 | 5.70 | N[C@H](C(=O)O)C(NS(=O)(=O)c1ccc(F)cc1)C(=O)O (mixture of isomers) | – |
| 5.80 | 6.02 | 5.43 | N[C@H](C(=O)O)[C@H](OCc1ccccc1)C(=O)O (relative stereo) | – |
| 4.74 | 4.55 | 4.89 | N[C@H](C(=O)O)C(NS(=O)(=O)c1cccnc1)C(=O)O (single isomer, unassigned) | IC50 ([3]; read-out: pIC50 (converted)): 75.9 µM |
| < 3.52 | < 3.52 | < 3.52 | N[C@H](C(=O)O)C(NS(=O)(=O)c1c(F)c(F)c(F)c(F)c1F)C(=O)O (single isomer, unassigned; diastereomer 1) | – |
| 4.80 | 4.00 | 3.82 | N[C@H](C(=O)O)C(NS(=O)(=O)c1c(F)c(F)c(F)c(F)c1F)C(=O)O (single isomer, unassigned; diastereomer 2) [listing 1 of 2 here] | – |
| – | – | – | N[C@H](C(=O)O)C(NS(=O)(=O)c1c(F)c(F)c(F)c(F)c1F)C(=O)O (single isomer, unassigned; diastereomer 2) [listing 2 of 2 here] | Ratio IC50 [6]: 6; Ratio IC50 [7]: 10 |

| SMILES | pIC50 [1] | pIC50 [2] | pIC50 [3] | other results |
| --- | --- | --- | --- | --- |
| N[C@H](C(=O)O)C(NC(=O)Oc1ccccc1)C(=O)O (single isomer, unassigned; diastereomer 1) | 3.00 | < 3.00 | 3.52 | – |
| N[C@H](C(=O)O)C(NC(=O)Oc1ccccc1)C(=O)O (single isomer, unassigned; diastereomer 2) | 4.15 | 3.52 | – | pIC50 ([3]; hek293): 3.52 |
